Columns and labels:
[1] = molecular target: T1, Glucocorticoid receptor (Homo sapiens, UniProt P04150); assay: Effect on human Glucocorticoid receptor (GR) in a whole cell assay to measure functional cellular GR-antagonism (GRAF)
T1 sequence (P04150 whole entry): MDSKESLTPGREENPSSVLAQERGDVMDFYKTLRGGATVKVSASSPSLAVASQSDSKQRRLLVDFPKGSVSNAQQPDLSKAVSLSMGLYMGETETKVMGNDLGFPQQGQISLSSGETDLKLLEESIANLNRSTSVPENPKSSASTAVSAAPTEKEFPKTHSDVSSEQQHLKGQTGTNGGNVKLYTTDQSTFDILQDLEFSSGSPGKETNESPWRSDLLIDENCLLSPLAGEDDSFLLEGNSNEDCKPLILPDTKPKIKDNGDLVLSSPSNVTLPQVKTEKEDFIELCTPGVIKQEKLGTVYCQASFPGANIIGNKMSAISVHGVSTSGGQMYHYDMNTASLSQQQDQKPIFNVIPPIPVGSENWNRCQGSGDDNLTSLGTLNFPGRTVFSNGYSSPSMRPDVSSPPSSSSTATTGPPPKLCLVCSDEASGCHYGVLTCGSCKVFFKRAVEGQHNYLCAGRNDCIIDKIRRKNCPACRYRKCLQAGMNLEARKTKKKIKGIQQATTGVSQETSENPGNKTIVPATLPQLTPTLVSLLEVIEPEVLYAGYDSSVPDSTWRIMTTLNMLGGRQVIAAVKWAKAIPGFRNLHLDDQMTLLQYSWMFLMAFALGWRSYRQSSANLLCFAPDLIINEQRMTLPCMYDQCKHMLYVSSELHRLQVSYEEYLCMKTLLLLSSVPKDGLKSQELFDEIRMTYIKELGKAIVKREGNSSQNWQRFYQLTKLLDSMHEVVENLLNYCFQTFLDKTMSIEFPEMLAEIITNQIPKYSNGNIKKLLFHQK

[2] = molecular target: T1, Glucocorticoid receptor
[3] = molecular target: T2, Progesterone receptor (Homo sapiens, UniProt P06401); assay: Displacement of [3H]progesterone from human Progesterone receptor
T2 sequence (P06401 whole entry): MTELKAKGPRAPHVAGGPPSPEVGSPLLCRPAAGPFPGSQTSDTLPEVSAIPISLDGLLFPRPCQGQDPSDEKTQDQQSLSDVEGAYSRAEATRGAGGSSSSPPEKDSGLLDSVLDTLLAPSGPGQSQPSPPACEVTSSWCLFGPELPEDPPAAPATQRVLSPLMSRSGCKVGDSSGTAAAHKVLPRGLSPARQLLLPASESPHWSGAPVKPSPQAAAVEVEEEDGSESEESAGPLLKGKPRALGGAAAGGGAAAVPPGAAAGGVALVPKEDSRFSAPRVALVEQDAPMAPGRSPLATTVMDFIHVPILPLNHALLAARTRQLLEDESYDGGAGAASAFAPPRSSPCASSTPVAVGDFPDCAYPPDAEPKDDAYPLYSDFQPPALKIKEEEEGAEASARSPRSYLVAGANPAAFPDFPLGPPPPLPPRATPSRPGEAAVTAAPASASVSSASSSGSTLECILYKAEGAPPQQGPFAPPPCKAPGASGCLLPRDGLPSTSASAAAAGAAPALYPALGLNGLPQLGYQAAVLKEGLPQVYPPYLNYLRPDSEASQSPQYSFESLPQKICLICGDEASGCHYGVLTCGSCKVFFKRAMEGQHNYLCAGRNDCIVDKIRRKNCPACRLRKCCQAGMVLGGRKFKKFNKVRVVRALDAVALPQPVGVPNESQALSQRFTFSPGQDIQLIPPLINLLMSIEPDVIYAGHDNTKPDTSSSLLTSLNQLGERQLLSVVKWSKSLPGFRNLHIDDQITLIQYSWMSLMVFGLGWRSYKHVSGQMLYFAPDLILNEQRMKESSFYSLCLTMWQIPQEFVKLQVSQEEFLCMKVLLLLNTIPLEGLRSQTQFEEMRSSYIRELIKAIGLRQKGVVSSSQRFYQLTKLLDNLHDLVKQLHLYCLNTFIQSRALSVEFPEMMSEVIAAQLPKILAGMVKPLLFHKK
Method in brief: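 Human steroid receptor (PR, MR, AR, ERα) binding measured by radioligand displacement, with IC50s determined in duplicate. Values without a range come from a single experiment, and values with a range are geometric means of repeat experiments.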

[4] = molecular target: T1, Glucocorticoid receptor; assay: Displacement of [3H]dexamethasone from human Glucocorticoid receptor (GR); Value ranges from 70-92 nM
[5] = molecular target: T1, Glucocorticoid receptor; assay: Displacement of [3H]dexamethasone from human Glucocorticoid receptor (GR); Value ranges from 6-7 nM
Method in brief: (§1)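 Binding to human GR; IC50 reported as the geometric mean of two experiments (three for some values), each run in duplicate, with the range of the experiments given.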

[6] = molecular target: T1, Glucocorticoid receptor; assay: Displacement of [3H]dexamethasone from human Glucocorticoid receptor (GR); […]
[7] = molecular target: T1, Glucocorticoid receptor; assay: Displacement of [3H]dexamethasone from human Glucocorticoid receptor (GR); Value ranges from 3-4 nM; method in brief: as §1

Which IC50 [1] does the source give for `COc1cccc2c1-c1ccc(NS(C)(=O)=O)cc1C(c1cccs1)O2` (stereo not drawn) here?
The IC50 was 66 nM.

What about the IC50 [2] of the same molecule?
Its IC50 is 7 nM.

And the IC50 [3]?
Its IC50 is 450 nM.

What does the source list for `CCOc1cccc2c1-c1ccc(NS(C)(=O)=O)cc1C(c1ccccc1)O2` (stereo not drawn)?
IC50 [4]: 81 nM; IC50 [1]: 308 nM; IC50 [3]: 6900 nM

Which results are given for `COc1cccc2c1-c1ccc(NS(C)(=O)=O)cc1C(c1ccc(C)cc1)O2` (stereo not drawn)?
IC50 [5]: 7 nM; IC50 [3]: 673 nM

How did the IC50 [6] turn out when `COc1cccc2c1-c1ccc(NS(C)(=O)=O)cc1C(c1ccc(F)cc1)O2` (stereo not drawn) was run?
The IC50 was 29 nM.

What about the IC50 [3] of the same molecule?
The IC50 was 1160 nM.

What does the source list for `COc1cccc2c1-c1ccc(NS(C)(=O)=O)cc1C(c1cccc(F)c1)O2` (stereo not drawn)?
IC50 [7]: 3 nM; IC50 [1]: 76 nM; IC50 [3]: 476 nM

Reference: ChEMBL document CHEMBL1147539, “Synthesis and biological evaluation of novel, selective, nonsteroidal glucocorticoid receptor antagonists” (Bioorg Med Chem Lett, 2004)
